Laboratory results as given in ChEMBL document CHEMBL1649289, “Paradoxical growth of Candida dubliniensis does not preclude in vivo response to echinocandin therapy” (2009).
Values after ≈ are worked out from the molar mass of the structure shown. Starred links: 1 amine or outer side, 2 acyl side, 3 side chain; linkers in the order of their positions; H or OH if unused. Positions of bridges follow the written chain, without caps; N, C: chain ends. Non-standard residues stand in square brackets, D forms with d. Residues, ends and D or L forms follow the SMILES beside them. *: point of attachment. hTyr(3S-OH,4S-OH,3'-OSO3H) = N[C@H](C(=O)O)[C@H](O)[C@@H](O)c1ccc(O)c(OS(=O)(=O)O)c1; Orn(4R-OH,5R-OH) = O=C([C@H](C[C@@H](O)[C@@H](O)N[*:3])N[*:1])[*:2]; Pro(3S-OH,4S-Me) = C[C@H]1CN[C@H](C(=O)O)[C@H]1O; X1 = CCCCCOc1ccc(-c2cc(-c3ccc(C(=O)*)cc3)no2)cc1; Gln(3R-OH) = NC(=O)C[C@@H](O)[C@H](N)C(=O)O; Hyp = O=C(O)[C@@H]1C[C@@H](O)CN1

How the values were obtained:
Format in all cases: functional
Candida dubliniensis [1] = experiment: Antifungal activity against Candida dubliniensis FMR 10032 infected in immunosuppressed OF1 mouse assessed as fungal count in spleen at 1 mg/kg/day, iv […]
Summary of the method: (§1)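 Male OF1 mice, 10 per group, were immunosuppressed on infection day with cyclophosphamide 200 mg/kg i.p. plus 5-fluorouracil 150 mg/kg i.v., then challenged i.v. with 1.5 × 10^5 CFU. Drug was given at 1 mg/kg i.v. once daily for 5 days, starting 24 h after challenge. One day after treatment ended, kidney and spleen homogenates were plated in 10-fold dilutions on Sabouraud agar (35°C, 3 days) and mean log10 CFU was reported.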

Candida dubliniensis [2] = experiment: Antifungal activity against Candida dubliniensis 9456 by hemocytometry
Summary of the method: (§2)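 Minimal fungicidal concentration from the broth dilution test, defined as the lowest drug level giving ≥99.9% reduction in CFU/ml. Inocula were adjusted by hemocytometer.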

Candida dubliniensis [3] = experiment: Antifungal activity against Candida dubliniensis 10034 by hemocytometry; summary of the method: as §2
Candida dubliniensis [4] = experiment: Antifungal activity against Candida dubliniensis FMR 10034 infected in immunosuppressed OF1 mouse assessed as fungal count in spleen at 1 mg/kg/day, iv […]; summary of the method: as §1
Candida dubliniensis [5] = experiment: Antifungal activity against Candida dubliniensis 10032 after 24 hrs; conditions: Candida dubliniensis, 10032, 24 h
Summary of the method: (§3)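 CLSI M27-A3 broth microdilution. Yeast inoculum was adjusted with a hemocytometer. MIC was read at 24 h or 48 h as the lowest concentration giving 50% growth inhibition.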

Candida dubliniensis [6] = experiment: Antifungal activity against Candida dubliniensis 9453 after 24 hrs; conditions: Candida dubliniensis, 9453, 24 h; summary of the method: as §3
Candida dubliniensis [7] = experiment: Antifungal activity against Candida dubliniensis FMR 10034 infected in OF1 mouse assessed as fungal count in kidney at 1 mg/kg/day, iv […]
Summary of the method: (§4)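 Immunocompetent male OF1 mice, 10 per group, were challenged i.v. with 1.5 × 10^7 CFU. Drug was given i.v. once daily at 1 or 10 mg/kg for 3 days, starting 24 h post-challenge; controls were untreated. Mice were killed 1 day after the last dose. Kidneys and spleen were homogenized in saline, serial 10-fold dilutions were plated on Sabouraud agar at 35°C for 3 days, and mean log10 CFU was reported.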

Candida dubliniensis [8] = experiment: Antifungal activity against Candida dubliniensis 9453 by hemocytometry; summary of the method: as §2
Candida dubliniensis [9] = experiment: Antifungal activity against Candida dubliniensis FMR 10034 infected in immunosuppressed OF1 mouse assessed as fungal count in kidney at 1 mg/kg/day, iv […]; summary of the method: as §1
Candida dubliniensis [10] = experiment: Antifungal activity against Candida dubliniensis FMR 10032 infected in OF1 mouse assessed as fungal count in kidney at 1 mg/kg/day, iv […]; summary of the method: as §4
Candida dubliniensis [11] = experiment: Antifungal activity against Candida dubliniensis FMR 10034 infected in OF1 mouse assessed as fungal count in kidney at 10 mg/kg/day, iv […]; summary of the method: as §4
Candida dubliniensis [12] = experiment: Antifungal activity against Candida dubliniensis 9453 after 48 hrs; conditions: Candida dubliniensis, 9453, 48 h; summary of the method: as §3
Candida dubliniensis [13] = experiment: Antifungal activity against Candida dubliniensis 10033 by hemocytometry; summary of the method: as §2
Candida dubliniensis [14] = experiment: Antifungal activity against Candida dubliniensis FMR 10032 infected in immunosuppressed OF1 mouse assessed as fungal count in kidney at 1 mg/kg/day, iv […]; summary of the method: as §1
Candida dubliniensis [15] = experiment: Antifungal activity against Candida dubliniensis 10035 after 24 hrs; conditions: Candida dubliniensis, 10035, 24 h; summary of the method: as §3
Candida dubliniensis [16] = experiment: Antifungal activity against Candida dubliniensis 10035 after 48 hrs; conditions: Candida dubliniensis, 10035, 48 h; summary of the method: as §3
Candida dubliniensis [17] = experiment: Antifungal activity against Candida dubliniensis 10031 by hemocytometry; summary of the method: as §2
Candida dubliniensis [18] = experiment: Antifungal activity against Candida dubliniensis FMR 10034 infected in OF1 mouse assessed as fungal count in spleen at 10 mg/kg/day, iv […]; summary of the method: as §4
Candida dubliniensis [19] = experiment: Antifungal activity against Candida dubliniensis 10032 by hemocytometry; summary of the method: as §2
Candida dubliniensis [20] = experiment: Antifungal activity against Candida dubliniensis 10031 after 24 hrs; conditions: Candida dubliniensis, 10031, 24 h; summary of the method: as §3
Candida dubliniensis [21] = experiment: Antifungal activity against Candida dubliniensis FMR 10032 infected in OF1 mouse assessed as fungal count in kidney at 10 mg/kg/day, iv […]; summary of the method: as §4
Candida dubliniensis [22] = experiment: Antifungal activity against Candida dubliniensis 10034 after 24 hrs; conditions: Candida dubliniensis, 10034, 24 h; summary of the method: as §3
Candida dubliniensis [23] = experiment: Antifungal activity against Candida dubliniensis 9456 after 24 hrs; conditions: Candida dubliniensis, 9456, 24 h; summary of the method: as §3
Candida dubliniensis [24] = experiment: Antifungal activity against Candida dubliniensis FMR 10032 infected in OF1 mouse assessed as fungal count in spleen at 10 mg/kg/day, iv […]; summary of the method: as §4
Candida dubliniensis [25] = experiment: Antifungal activity against Candida dubliniensis 10034 assessed as compound concentration at which paradoxical growth of observed after 48 hrs
Summary of the method: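 In the same broth dilution (CLSI M27-A3) tests, read at 24 or 48 h, this is the range of drug concentrations over which paradoxical growth appeared. It was not set when growth occurred across the whole tested range (trailing).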

Candida dubliniensis [26] = experiment: Antifungal activity against Candida dubliniensis FMR 10032 infected in OF1 mouse assessed as fungal count in spleen at 1 mg/kg/day, iv […]; summary of the method: as §4
Candida dubliniensis [27] = experiment: Antifungal activity against Candida dubliniensis 10032 after 48 hrs; conditions: Candida dubliniensis, 10032, 48 h; summary of the method: as §3
Candida dubliniensis [28] = experiment: Antifungal activity against Candida dubliniensis 9456 after 48 hrs; conditions: Candida dubliniensis, 9456, 48 h; summary of the method: as §3
Candida dubliniensis [29] = experiment: Antifungal activity against Candida dubliniensis 10034 after 48 hrs; conditions: Candida dubliniensis, 10034, 48 h; summary of the method: as §3
Candida dubliniensis [30] = experiment: Antifungal activity against Candida dubliniensis 10033 after 24 hrs; conditions: Candida dubliniensis, 10033, 24 h; summary of the method: as §3
Candida dubliniensis [31] = experiment: Antifungal activity against Candida dubliniensis FMR 10034 infected in OF1 mouse assessed as fungal count in spleen at 1 mg/kg/day, iv […]; summary of the method: as §4
Candida dubliniensis [32] = experiment: Antifungal activity against Candida dubliniensis 10031 after 48 hrs; conditions: Candida dubliniensis, 10031, 48 h; summary of the method: as §3
Candida dubliniensis [33] = experiment: Antifungal activity against Candida dubliniensis 10033 after 48 hrs; conditions: Candida dubliniensis, 10033, 48 h; summary of the method: as §3

With `CCCCCOc1ccc(-c2cc(-c3ccc(C(=O)N[C@H]4C[C@@H](O)[C@@H](O)NC(=O)[C@@H]5[C@@H](O)[C@@H](C)CN5C(=O)[C@H]([C@H](O)CC(N)=O)NC(=O)[C@H]([C@H](O)[C@@H](O)c5ccc(O)c(OS(=O)(=O)O)c5)NC(=O)[C@@H]5C[C@@H](O)CN5C(=O)[C@H]([C@@H](C)O)NC4=O)cc3)no2)cc1` [MICAFUNGIN] (X1-[Orn(4R-OH,5R-OH)]T[Hyp][hTyr(3S-OH,4S-OH,3'-OSO3H)][Gln(3R-OH)][Pro(3S-OH,4S-Me)]; lactam 1-C) the log10cfu (Candida dubliniensis [1]) was 2.62, the MFC (Candida dubliniensis [2]) was > 16 µg/mL and the MFC (Candida dubliniensis [3]) was > 16 µg/mL. The log10cfu (Candida dubliniensis [4]) was 3.26, the MIC50 (Candida dubliniensis [5]) was < 0.03 µg/mL and the MIC50 (Candida dubliniensis [6]) was 0.125 µg/mL (≈ 0.0984 µM). For the same compound, the log10cfu (Candida dubliniensis [7]) was 6.33, the MFC (Candida dubliniensis [8]) was > 16 µg/mL and the log10cfu (Candida dubliniensis [9]) was 6.47. For the same compound, the log10cfu (Candida dubliniensis [10]) was 4.25, the log10cfu (Candida dubliniensis [11]) was 4.69 and the MIC50 (Candida dubliniensis [12]) was 0.125 µg/mL (≈ 0.0984 µM). For the same compound, the MFC (Candida dubliniensis [13]) was 2 µg/mL (≈ 1.57 µM), the log10cfu (Candida dubliniensis [14]) was 5.47 and the MIC50 (Candida dubliniensis [15]) was 0.03 µg/mL (≈ 0.0236 µM). For the same compound, the MIC50 (Candida dubliniensis [16]) was 0.03 µg/mL (≈ 0.0236 µM), the MFC (Candida dubliniensis [17]) was > 16 µg/mL and the log10cfu (Candida dubliniensis [18]) was 4.18. The MFC (Candida dubliniensis [19]) was 4 µg/mL (≈ 3.15 µM), the MIC50 (Candida dubliniensis [20]) was 0.125 µg/mL (≈ 0.0984 µM) and the log10cfu (Candida dubliniensis [21]) was 3.23. It also gave an MIC50 (Candida dubliniensis [22]) of 0.06 µg/mL (≈ 0.0472 µM), an MIC50 (Candida dubliniensis [23]) of 0.06 µg/mL (≈ 0.0472 µM) and a log10cfu (Candida dubliniensis [24]) of 3.58. It also gave an Activity (Candida dubliniensis [25]) of 2 µg/mL, a log10cfu (Candida dubliniensis [26]) of 3.97 and an MIC50 (Candida dubliniensis [27]) of 0.125 µg/mL (≈ 0.0984 µM). For the same compound, the MIC50 (Candida dubliniensis [28]) was 0.125 µg/mL (≈ 0.0984 µM), the MIC50 (Candida dubliniensis [29]) was 0.125 µg/mL (≈ 0.0984 µM) and the MIC50 (Candida dubliniensis [30]) was 0.125 µg/mL (≈ 0.0984 µM). The log10cfu (Candida dubliniensis [31]) was 4.79, the MIC50 (Candida dubliniensis [32]) was 0.125 µg/mL (≈ 0.0984 µM) and the MIC50 (Candida dubliniensis [33]) was 0.25 µg/mL (≈ 0.197 µM).
